Measured values published in ChEMBL document CHEMBL4007420, “Structural Optimization and Pharmacological Evaluation of Inhibitors Targeting Dual-Specificity Tyrosine Phosphorylation-Regulated Kinases (DYRK) and CDC-like kinases (CLK) in Glioblastoma” (J Med Chem, 2017).
pEC50, pIC50: −log10 of the molar value. The source made the active and inactive calls. The calls are words filed in the database; no cut-off is given here.

Key:
[1] = Cytotoxicity against patient-derived WK1 cells assessed as reduction in cell viability after 5 days by Alamar blue assay; format: functional, cell-based; conditions: Homo sapiens, WK1, 120 h
Outline: (§1)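 The patient-derived glioblastoma lines were grown as stem cells under defined conditions to keep the phenotype and genotype of the resected tumours. Viability after treatment was read with Alamar blue.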

[2] = target: Dual specificity protein kinase CLK1 (Homo sapiens, UniProt P49759); experiment: Inhibition of CLK1 (unknown origin) using KKGRSRSRSRSRSR as substrate after 40 mins in presence of [gamma-33P]ATP by microbeta scintillation counting
Dual specificity protein kinase CLK1, sequence (P49759 whole entry): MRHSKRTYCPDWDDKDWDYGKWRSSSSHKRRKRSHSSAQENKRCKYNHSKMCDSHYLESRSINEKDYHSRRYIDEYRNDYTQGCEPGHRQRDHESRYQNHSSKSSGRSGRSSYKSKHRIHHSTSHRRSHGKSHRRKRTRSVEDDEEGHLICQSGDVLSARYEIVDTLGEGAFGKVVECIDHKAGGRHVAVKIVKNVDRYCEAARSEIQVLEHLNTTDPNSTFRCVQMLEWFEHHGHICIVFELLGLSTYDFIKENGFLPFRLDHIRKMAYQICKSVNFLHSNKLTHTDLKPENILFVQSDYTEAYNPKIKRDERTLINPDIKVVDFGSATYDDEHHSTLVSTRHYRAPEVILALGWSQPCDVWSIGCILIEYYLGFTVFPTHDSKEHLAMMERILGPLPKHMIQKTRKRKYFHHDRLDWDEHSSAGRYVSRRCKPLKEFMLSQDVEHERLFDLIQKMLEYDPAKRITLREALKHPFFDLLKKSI
Outline: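 CLK1 was assayed with RS peptide substrate at 100 µM ATP.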

[3] = Cytotoxicity against patient-derived JK2 cells assessed as reduction in cell viability after 3 days by Alamar blue assay; format: functional, cell-based; conditions: Homo sapiens, JK2, 72 h; outline: as §1
[4] = target: Dual specificity tyrosine-phosphorylation-regulated kinase 1B (Homo sapiens, UniProt Q9Y463); experiment: Inhibition of DYRK1B (unknown origin) using woodtide as substrate after 40 mins in presence of [gamma-33P]ATP by microbeta scintillation counting
Dual specificity tyrosine-phosphorylation-regulated kinase 1B, sequence (Q9Y463 whole entry): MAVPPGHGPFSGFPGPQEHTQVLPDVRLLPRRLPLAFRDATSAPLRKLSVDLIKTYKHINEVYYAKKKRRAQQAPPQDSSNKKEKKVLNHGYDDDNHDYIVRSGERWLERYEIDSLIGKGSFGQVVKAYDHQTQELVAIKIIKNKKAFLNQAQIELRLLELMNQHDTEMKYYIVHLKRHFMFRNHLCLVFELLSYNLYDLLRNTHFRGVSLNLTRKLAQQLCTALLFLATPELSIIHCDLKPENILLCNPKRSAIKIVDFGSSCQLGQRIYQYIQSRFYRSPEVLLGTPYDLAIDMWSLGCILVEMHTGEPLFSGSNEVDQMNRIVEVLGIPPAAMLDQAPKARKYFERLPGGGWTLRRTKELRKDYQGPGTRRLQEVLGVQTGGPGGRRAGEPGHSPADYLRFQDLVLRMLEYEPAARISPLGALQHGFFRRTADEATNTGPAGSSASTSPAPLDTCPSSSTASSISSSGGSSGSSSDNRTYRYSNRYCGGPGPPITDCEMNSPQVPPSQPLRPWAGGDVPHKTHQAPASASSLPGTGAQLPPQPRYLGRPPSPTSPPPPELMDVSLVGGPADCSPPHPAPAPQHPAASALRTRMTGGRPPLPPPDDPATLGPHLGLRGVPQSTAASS

[5] = Cytotoxicity against patient-derived RN1 cells assessed as reduction in cell viability after 3 days by Alamar blue assay; format: functional, cell-based; conditions: Homo sapiens, RN1, 72 h; outline: as §1
[6] = target: T1, Dual specificity tyrosine-phosphorylation-regulated kinase 2 (Homo sapiens, UniProt Q92630); experiment: Inhibition of DYRK2 (unknown origin) using woodtide as substrate after 40 mins in presence of [gamma-33P]ATP by microbeta scintillation counting
T1 sequence (Q92630 whole entry): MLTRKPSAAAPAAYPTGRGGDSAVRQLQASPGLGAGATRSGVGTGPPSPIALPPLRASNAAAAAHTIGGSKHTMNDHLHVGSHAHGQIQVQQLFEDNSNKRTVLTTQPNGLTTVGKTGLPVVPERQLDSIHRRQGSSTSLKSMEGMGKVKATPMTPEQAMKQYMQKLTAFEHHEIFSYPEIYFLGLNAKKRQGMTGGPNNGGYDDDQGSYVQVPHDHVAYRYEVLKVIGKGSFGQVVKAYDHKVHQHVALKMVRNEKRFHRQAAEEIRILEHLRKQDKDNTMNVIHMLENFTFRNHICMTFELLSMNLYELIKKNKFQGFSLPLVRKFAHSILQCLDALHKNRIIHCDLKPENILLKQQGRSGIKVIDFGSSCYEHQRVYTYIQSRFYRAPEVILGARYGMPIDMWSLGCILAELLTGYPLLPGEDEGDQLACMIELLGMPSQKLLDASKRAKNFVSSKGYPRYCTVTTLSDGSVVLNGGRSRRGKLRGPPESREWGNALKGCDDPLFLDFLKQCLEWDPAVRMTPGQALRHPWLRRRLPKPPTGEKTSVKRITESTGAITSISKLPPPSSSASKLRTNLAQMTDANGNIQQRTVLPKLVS

[7] = Cytotoxicity against patient-derived SJH1 cells assessed as reduction in cell viability after 3 days by Alamar blue assay; format: functional, cell-based; conditions: Homo sapiens, SJH1, 72 h; outline: as §1
[8] = target: Dual specificity tyrosine-phosphorylation-regulated kinase 1A (Homo sapiens, UniProt Q13627); experiment: Inhibition of DYRK1A (unknown origin) using woodtide as substrate after 10 mins in presence of [gamma-33P]ATP by microbeta scintillation counting
Homo sapiens = species on record: Homo sapiens; experiment: Inhibition of tubulin (unknown origin) polymerization

Row | SMILES | pIC50 [2] | pIC50 [4] | pIC50 [6] | pIC50 [8] | inhibition (Homo sapiens) | pEC50 [1] | pEC50 [3] | pEC50 [5] | pEC50 [7]
1 | O=C(Nc1cccc(O)c1)c1cnc2[nH]cc(-c3ccc(O)cc3)c2c1 | 7.47 | 6.86 | 6.07 | 6.90 |  | 4.88 | 4.41 | 4.86 | 5.24
2 | CC(=O)O[C@H]1C(=O)[C@@]2(C)[C@H]([C@H](OC(=O)c3ccccc3)[C@]3(O)C[C@H](OC(=O)[C@H](O)[C@@H](NC(=O)c4ccccc4)c4ccccc4)C(C)=C1C3(C)C)[C@]1(OC(C)=O)CO[C@@H]1C[C@@H]2O |  |  |  |  | Active |  |  |  | 
3 | Oc1ccc(-c2cnc3[nH]cc(-c4ccc(-c5nnn[nH]5)cc4)c3c2)cc1 | 7.07 | 6.76 | 6.38 | 6.55 |  | < 4.30 | < 4.30 | < 4.30 | < 4.30
4 | O=C(Nc1cccc(O)c1)c1c[nH]c2ncc(-c3ccc(O)cc3)cc12 | < 6.00 | < 6.00 | < 6.00 | < 6.00 |  | < 4.30 | < 4.30 | < 4.30 | < 4.30
5 | Oc1ccc(-c2ccc3[nH]nc(-c4ccc(O)cc4)c3c2)cc1 | < 6.00 | < 6.00 | < 6.00 | < 6.00 |  | < 4.30 | < 4.30 | < 4.30 | < 4.30
6 | Oc1ccc(-c2c[nH]c3ncc(-c4ccc5[nH]ccc5c4)cc23)cc1 | 7.59 | 7.29 | 6.19 | 6.69 |  | < 4.30 | < 4.30 | < 4.30 | 4.52
7 | Oc1ccc(-c2cnc3[nH]cc(-c4ccc5[nH]ccc5c4)c3c2)cc1 | 6.93 | 7.08 | 6.24 | 6.77 |  | 5.21 | 5.20 | 5.24 | 5.66

More lines, main results first:

Row | pIC50 [2] | pIC50 [4] | pIC50 [6] | pIC50 [8] | inhibition (Homo sapiens) | SMILES | pEC50 [1] | pEC50 [3] | pEC50 [5] | pEC50 [7]
8 | 6.73 | 6.70 | < 6.00 | 6.67 |  | O=[N+]([O-])c1ccc(-c2cnc3[nH]cc(-c4ccc(O)cc4)c3c2)cc1 | < 4.30 | < 4.30 | < 4.30 | < 4.30
9 | 7.32 | 7.82 | 6.78 | 7.85 |  | Oc1ccc(-c2cnc3[nH]cc(-c4ccc(O)cc4)c3c2)cc1 | 5.96 | 5.29 | 5.70 | 5.39
10 | < 6.00 | < 6.00 | < 6.00 | < 6.00 |  | Oc1ccc(-c2ccc3[nH]cc(-c4ccc(O)cc4)c3c2)cc1 | < 4.30 | < 4.30 | < 4.30 | < 4.30
11 | < 6.00 | < 6.00 | < 6.00 | < 6.00 |  | O=C(Nc1ccc(O)cc1)c1c[nH]c2ncc(-c3ccc(O)cc3)cc12 | < 4.30 | < 4.30 | < 4.30 | < 4.30
12 | 7.15 | 7.38 | 6.39 | 7.07 |  | Oc1ccc(-c2c[nH]c3ncc(-c4ccc(-c5nnn[nH]5)cc4)cc23)cc1 | < 4.30 | < 4.30 | < 4.30 | < 4.30
13 | 7.92 | 6.89 | < 6.00 | 6.46 |  | O=C(Nc1ccc(O)cc1)c1cnc2[nH]cc(-c3ccc(O)cc3)c2c1 | 4.68 | 4.42 | 4.90 | 5.28
14 | 8.02 | 7.77 | 6.32 | 7.51 |  | NC(=O)Nc1ccc(-c2cnc3[nH]cc(-c4ccc(O)cc4)c3c2)cc1 | < 4.30 | < 4.30 | 4.66 | 4.55
15 | 7.36 | 6.89 | 6.14 | 7.25 |  | CS(=O)(=O)Nc1ccc(-c2cnc3[nH]cc(-c4ccc(O)cc4)c3c2)cc1 | 4.38 | 4.89 | 4.85 | 4.38
